{"source": "ChEMBL document CHEMBL1152859", "about": "“The novel phosphoramidate derivatives of NSAID 3-hydroxypropylamides: synthesis, cytostatic and antiviral activity evaluations” (Eur J Med Chem, 2009)", "key": {"SW-620": {"test_system": "SW-620", "assay": "Cytostatic activity against human SW620 cells after 72 hrs by MTT assay", "type": "functional, cell-based", "settings": "SW-620, 72 h", "procedure,_shortened": "(§1)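 Monolayer cells were grown in DMEM with 10% FBS, 2 mM L-glutamine, penicillin and streptomycin at 37 °C under 5% CO2. They were seeded on day 0 at 1 × 10⁴ to 3 × 10⁴ cells/ml and exposed to five 10-fold dilutions (10⁻⁸ to 10⁻⁴ M) for 72 h, with a solvent control. Read-out was MTT. Quadruplicates in three experiments (WI 38: one experiment). IC50 by linear regression of percentage-of-growth.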"}, "Coxsackievirus B4 [1]": {"test_system": "Coxsackievirus B4", "assay": "Antiviral activity against Coxsackievirus B4 infected in human HeLa cells assessed as inhibition of virus-induced cytopathicity", "type": "functional, organism-based", "procedure,_shortened": "(§2)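 Cells were infected with 100 CCID50 of virus for 2 h, then residual virus was removed. Medium with graded compound concentrations was added and cultures were kept 3 days at 37 °C. Cytopathogenicity was scored microscopically. EC50 is the concentration reducing virus-induced cytopathogenicity by 50%.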"}, "[2]": {"test_system": "Vesicular stomatitis virus", "assay": "Antiviral activity against Vesicular stomatitis virus infected in human HeLa cells assessed as inhibition of virus-induced cytopathicity", "type": "functional, organism-based", "procedure,_shortened": "(§3)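 Cell cultures were exposed for 2 h to 100 CCID50 of virus, and residual virus was then removed. Infected cells were further incubated with medium containing varying compound concentrations for 3 days at 37 °C. Virus-induced cytopathogenicity was scored microscopically. EC50 is the concentration giving a 50% reduction of cytopathogenicity.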"}, "Cytomegalovirus": {"test_system": "Cytomegalovirus", "assay": "Antiviral activity against Cytomegalovirus infected in HEL cells assessed as inhibition of virus-induced cytopathicity", "type": "functional, organism-based", "procedure,_shortened": "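Confluent HEL fibroblasts were infected with CMV strains Davis and AD-169 at 100 PFU per well for 2 h, then virus was removed. Graded concentrations were added in duplicate and cultures kept 7 days at 37 °C. Cytopathogenicity was scored microscopically after ethanol fixation and Giemsa staining. EC50 is the 50% reduction.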"}, "Human alphaherpesvirus 3": {"test_system": "Human alphaherpesvirus 3", "assay": "Antiviral activity against Varicella-Zoster virus infected in HEL cells assessed as inhibition of virus-induced cytopathicity", "type": "functional, organism-based"}, "MIA PaCa-2": {"test_system": "MIA PaCa-2", "assay": "Cytostatic activity against human MIAPaCa2 cells after 72 hrs by MTT assay", "type": "functional, cell-based", "settings": "MIA PaCa-2, 72 h", "procedure,_shortened": "as §1"}, "Vaccinia virus": {"test_system": "Vaccinia virus", "assay": "Antiviral activity against Vaccinia virus infected in HEL cells assessed as inhibition of virus-induced cytopathicity", "type": "functional, organism-based", "settings": "Orthopoxvirus vaccinia", "procedure,_shortened": "as §3"}, "HeLa": {"test_system": "HeLa", "assay": "Cytostatic activity against human HeLa cells after 72 hrs by MTT assay", "type": "functional, cell-based", "procedure,_shortened": "as §1"}, "Human respirovirus 3": {"test_system": "Human respirovirus 3", "assay": "Antiviral activity against Parainfluenza-3 virus infected in african green monkey Vero cells assessed as inhibition of virus-induced cytopathicity", "type": "functional, organism-based", "procedure,_shortened": "as §2"}, "Sindbis virus": {"test_system": "Sindbis virus", "assay": "Antiviral activity against Sindbis virus infected in african green monkey Vero cells assessed as inhibition of virus-induced cytopathicity", "type": "functional, organism-based", "procedure,_shortened": "as §2"}, "[3]": {"assay": "Cytostatic activity against human WI38 cells after 72 hrs by MTT assay", "type": "ADME, cell-based", "settings": "WI-38, 72 h", "procedure,_shortened": "as §1"}, "Coxsackievirus B4 [4]": {"test_system": "Coxsackievirus B4", "assay": "Antiviral activity against Coxsackievirus B4 infected in african green monkey Vero cells assessed as inhibition of virus-induced cytopathicity", "type": "functional, organism-based", "procedure,_shortened": "as §2"}, "Human alphaherpesvirus 2": {"test_system": "Human alphaherpesvirus 2", "assay": "Antiviral activity against Herpes simplex virus 2 infected in HEL cells assessed as inhibition of virus-induced cytopathicity", "type": "functional, organism-based"}, "CCRF-CEM": {"test_system": "CCRF-CEM", "assay": "Cytostatic activity against human CEM cells after 72 hrs by MTT assay", "type": "functional, cell-based"}, "[5]": {"test_system": "Vesicular stomatitis virus", "assay": "Antiviral activity against Vesicular stomatitis virus infected in HEL cells assessed as inhibition of virus-induced cytopathicity", "type": "functional, organism-based", "procedure,_shortened": "as §3"}, "[6]": {"test_system": "Human immunodeficiency virus 2", "assay": "Antiviral activity against HIV2 ROD infected in human CEM cells assessed as inhibition of virus-induced cytopathicity", "type": "functional, organism-based", "settings": "CCRF-CEM"}, "L1210": {"test_system": "L1210", "assay": "Cytostatic activity against mouse L1210 cells after 48 hrs by MTT assay", "type": "functional, cell-based", "settings": "L1210, 48 h"}, "[7]": {"test_system": "Mammalian orthoreovirus 1", "assay": "Antiviral activity against Reovirus 1 infected in african green monkey Vero cells assessed as inhibition of virus-induced cytopathicity", "type": "functional, organism-based", "procedure,_shortened": "as §2"}, "Human alphaherpesvirus 1": {"test_system": "Human alphaherpesvirus 1", "assay": "Antiviral activity against Herpes simplex virus 1 infected in HEL cells assessed as inhibition of virus-induced cytopathicity", "type": "functional, organism-based"}, "NCI-H460": {"test_system": "NCI-H460", "assay": "Cytostatic activity against human H460 cells after 72 hrs by MTT assay", "type": "functional, cell-based", "settings": "NCI-H460, 72 h", "procedure,_shortened": "as §1"}, "MCF7": {"test_system": "MCF7", "assay": "Cytostatic activity against human MCF7 cells after 72 hrs by MTT assay", "type": "functional, cell-based", "settings": "MCF7, 72 h", "procedure,_shortened": "as §1"}, "[8]": {"assay": "Cytostatic activity against human Molt4/C8 cells after 72 hrs by MTT assay", "type": "functional, cell-based", "settings": "MOLT-4, 72 h"}, "[9]": {"test_system": "Human immunodeficiency virus 1", "assay": "Antiviral activity against HIV1 3B infected in human CEM cells assessed as inhibition of virus-induced cytopathicity", "type": "functional, organism-based", "settings": "CCRF-CEM"}, "Punta Toro virus": {"test_system": "Punta Toro virus", "assay": "Antiviral activity against Punta Toro virus infected in african green monkey Vero cells assessed as inhibition of virus-induced cytopathicity", "type": "functional, organism-based", "procedure,_shortened": "as §2"}, "[10]": {"test_system": "Respiratory syncytial virus", "assay": "Antiviral activity against Respiratory syncytial virus infected in human HeLa cells assessed as inhibition of virus-induced cytopathicity", "type": "functional, organism-based", "procedure,_shortened": "as §2"}}, "note": "Calls of active or inactive are those of the source. No cut-off for these calls is given here."}
{"smiles": "COC(=O)[C@H](C)NP(=O)(OCCCNC(=O)C(C)c1cccc(C(=O)c2ccccc2)c1)Oc1ccc(Cl)cc1", "note": "(stereo not given in full)", "values": [{"measurement": "IC50", "setting": "SW-620", "result": 17, "unit": "µM"}, {"measurement": "Activity", "setting": "Coxsackievirus B4 [1]", "result": "inactive"}, {"measurement": "Activity", "setting": "[2]", "result": "inactive"}, {"measurement": "Activity", "setting": "Cytomegalovirus", "result": "inactive"}, {"measurement": "Activity", "setting": "Human alphaherpesvirus 3", "result": "inactive"}, {"measurement": "IC50", "setting": "MIA PaCa-2", "result": 14, "unit": "µM"}, {"measurement": "Activity", "setting": "Vaccinia virus", "result": "inactive"}, {"measurement": "IC50", "setting": "HeLa", "result": 19, "unit": "µM"}, {"measurement": "Activity", "setting": "Human respirovirus 3", "result": "inactive"}, {"measurement": "Activity", "setting": "Sindbis virus", "result": "inactive"}, {"measurement": "IC50", "setting": "[3]", "result": 30, "unit": "µM"}, {"measurement": "Activity", "setting": "Coxsackievirus B4 [4]", "result": "inactive"}, {"measurement": "Activity", "setting": "Human alphaherpesvirus 2", "result": "inactive"}, {"measurement": "IC50", "setting": "CCRF-CEM", "result": 40, "unit": "µM"}, {"measurement": "Activity", "setting": "[5]", "result": "inactive"}, {"measurement": "Activity", "setting": "[6]", "result": "inactive"}, {"measurement": "IC50", "setting": "L1210", "result": 44, "unit": "µM"}, {"measurement": "Activity", "setting": "[7]", "result": "inactive"}, {"measurement": "Activity", "setting": "Human alphaherpesvirus 1", "result": "inactive"}, {"measurement": "IC50", "setting": "NCI-H460", "result": 18, "unit": "µM"}, {"measurement": "IC50", "setting": "MCF7", "result": 14, "unit": "µM"}, {"measurement": "IC50", "setting": "[8]", "result": 40, "unit": "µM"}, {"measurement": "Activity", "setting": "[9]", "result": "inactive"}, {"measurement": "Activity", "setting": "Punta Toro virus", "result": "inactive"}, {"measurement": "Activity", "setting": "[10]", "result": "inactive"}]}
